This passage reports Ki and ED90 results from ChEMBL document CHEMBL1124629, “Syntheses and biological activities of 13-substituted avermectin aglycons” (J Med Chem, 1989).

Assay [1] can be described thus: Displacement of ivermectin from avermectin receptor of Caenorhabditis elegans. Summed up: (§1)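 Competitive binding with [22,23-3H2]ivermectin as radioligand, displaced from an avermectin receptor preparation derived from the free-living nematode Caenorhabditis elegans.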
Assay [2] deals with Trichostrongylus colubriformis. Nature of the assay: Antiparasitic activity against Trichostrongylus colubriformis. Type of assay: functional. Summed up: (§2)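 Sheep nematode Trichostrongylus colubriformis tested in vivo in a gerbil infection model.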
Assay [3] concerns Tetranychus urticae. Briefly: Antiparasitic activity against Tetranychus urticae. Type of assay: functional. Summed up:
(§3)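 Two-spotted spider mite (Tetranychus urticae) infesting bean plants treated with test compound.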

For assay [4], the system named is Trichostrongylus colubriformis. Nature of the assay: Antiparasitic activity against sheep parasite Trichostrongylus colubriformis. Conditions: in gerbil.
Assay [5] deals with Spodoptera eridania. Briefly: Antiparasitic activity against southern army worm Spodoptera eridania. Format: functional. Summed up: (§4)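 Neonate southern armyworm (Spodoptera eridania) larvae placed on bean leaves treated with test compound.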
For assay [6], the system named is Tetranychus urticae. Nature of the assay: Antiparasitic activity against two-spotted spider mite Tetranychus urticae on bean plants. Format: functional. In outline:
as §3

Assay [7] deals with Spodoptera eridania. Nature of the assay: Antiparasitic activity against Southern army worm. Format: functional. Summed up: as §4
Assay [8] is described as follows: Binding radioligand. Details: species or system Caenorhabditis elegans. In outline: as §1
The test system of assay [9] is Trichostrongylus colubriformis. Nature of the assay: Antiparasitic activity against sheep parasite Trichostrongylus colubriformis. Format: functional. In outline: as §2

As for `CC[C@H](C)[C@H]1O[C@]2(CC[C@@H]1C)C[C@@H]1C[C@@H](C/C=C(\C)[C@H](I)[C@@H](C)/C=C/C=C3\CO[C@@H]4[C@H](O)C(C)=C[C@@H](C(=O)O1)[C@]34O)O2`, in [1], affinity was put at a Ki of 2.4 nM. For the same molecule, the ED90 in assay [2] stood at 0.5 mg/kg; in assay [3] it was 1.25 p.p.m.

Turning to `CC[C@H](C)[C@H]1O[C@]2(CC[C@@H]1C)C[C@@H]1C[C@@H](C/C=C(C)/C=C(C)\C=C\C=C3/CO[C@@H]4[C@H](O)C(C)=C[C@@H](C(=O)O1)[C@]34O)O2`, the values for the ED90 in assay [4], in assay [5] and in assay [6] were over 2.5 mg/kg, over 1 p.p.m and over 6.25 p.p.m, respectively. The Ki – broadly, the dissociation constant of the complex between target and ligand, obtained from inhibition or displacement – in assay [1] is 0.8 nM.

Consider `CC[C@H](C)[C@H]1O[C@]2(CC[C@@H]1C)C[C@@H]1C[C@@H](C/C=C(\C)[C@@H](F)[C@@H](C)/C=C/C=C3\CO[C@@H]4[C@H](O)C(C)=C[C@@H](C(=O)O1)[C@]34O)O2`, for which the ED90 in assay [4] was under 0.1 mg/kg; in assay [5], over 0.5 p.p.m; in [6], 0.05 p.p.m. The Ki in assay [1] was determined as 0.2 nM.

As to `CC[C@H](C)[C@H]1O[C@]2(CC[C@@H]1C)C[C@@H]1C[C@@H](C/C=C(\C)C[C@@H](C)/C=C/C=C3\CO[C@@H]4[C@H](O)C(C)=C[C@@H](C(=O)O1)[C@]34O)O2`, the results for the ED90 in assay [4], in assay [5] and in assay [6] were 0.06 mg/kg, 0.5 p.p.m and 0.05 p.p.m, respectively. Also, the Ki in assay [1] is 0.9 nM.

On to `CC[C@H](C)[C@H]1O[C@]2(CC[C@@H]1C)C[C@@H]1C[C@@H](C/C=C(\C)[C@@H](OCOCCOC)[C@@H](C)/C=C/C=C3\CO[C@@H]4[C@H](O)C(C)=C[C@@H](C(=O)O1)[C@]34O)O2`, for which the affinity in assay [1], expressed as Ki, was 2.7 nM. Besides, the ED90 in assay [7] was under 1 p.p.m; in assay [2], over 0.1 mg/kg; in assay [3], 0.05 p.p.m.

Turning to `CC[C@H](C)[C@H]1O[C@]2(CC[C@@H]1C)C[C@@H]1C[C@@H](C/C=C(\C)C(=O)[C@@H](C)/C=C/C=C3\CO[C@@H]4[C@H](O)C(C)=C[C@@H](C(=O)O1)[C@]34O)O2`, affinity in assay [1] was put at a Ki of 0.6 nM. The ED90 was over 0.5 p.p.m in assay [7], 0.5 mg/kg in assay [2] and 6.25 p.p.m in assay [3].

Regarding `CC[C@H](C)[C@H]1O[C@]2(CC[C@@H]1C)C[C@@H]1C[C@@H](C/C=C(\C)[C@H](O)[C@@H](C)/C=C/C=C3\CO[C@@H]4[C@H](O)C(C)=C[C@@H](C(=O)O1)[C@]34O)O2`, the ED90 in [4] is under 0.5 mg/kg; in assay [5], over 8 p.p.m; in assay [6], 0.05 p.p.m. The same molecule yielded an inhibitory constant (Ki) in assay [1] of 2 nM.

In the case of `CC[C@H](C)[C@H]1O[C@]2(CC[C@@H]1C)C[C@@H]1C[C@@H](C/C=C(\C)[C@H](F)[C@@H](C)/C=C/C=C3\CO[C@@H]4[C@H](O)C(C)=C[C@@H](C(=O)O1)[C@]34O)O2`, the ED90 in [4] is under 0.1 mg/kg; in assay [5], 0.5 p.p.m; in [6] it was 0.01 p.p.m. This molecule also gave a Ki in assay [1] of 0.3 nM.

`CC[C@H](C)[C@H]1O[C@]2(CC[C@@H]1C)C[C@@H]1C[C@@H](C/C=C(\C)[C@@H](OC)[C@@H](C)/C=C/C=C3\CO[C@@H]4[C@H](O)C(C)=C[C@@H](C(=O)O1)[C@]34O)O2`: the ED90 in [4] came to 0.5 mg/kg; in assay [6] it was 1 p.p.m. In [1], this molecule returned a Ki of 0.6 nM.

Consider `CC[C@H](C)[C@H]1O[C@]2(CC[C@@H]1C)C[C@@H]1C[C@@H](C/C=C(\C)[C@@H](N)[C@@H](C)/C=C/C=C3\CO[C@@H]4[C@H](O)C(C)=C[C@@H](C(=O)O1)[C@]34O)O2`, for which the ED90 is 0.5 mg/kg in assay [4], over 1 p.p.m in [5] and over 0.1 p.p.m in assay [6]. Also, in assay [1], the Ki is over 100 nM.

Take IVERMECTIN [listing 1 of 2 here]: the Ki in assay [8] came to 0.3 nM.

Regarding `CC[C@H](C)[C@H]1O[C@]2(CC[C@@H]1C)C[C@@H]1C[C@@H](C/C=C(C)/C(=N\OC)[C@@H](C)/C=C/C=C3\CO[C@@H]4[C@H](O)C(C)=C[C@@H](C(=O)O1)[C@]34O)O2`, the values for the ED90 in assay [4], in assay [5] and in assay [6] were under 0.1 mg/kg, 0.5 p.p.m and 0.05 p.p.m, respectively. In assay [8], the affinity corresponds to a Ki of 0.3 nM.

IVERMECTIN [listing 2 of 2 here]: the ED90 in assay [5] was 8 p.p.m; in [6], 0.05 p.p.m; in [9], 0.05 mg/kg.

On to `CC[C@H](C)[C@H]1O[C@]2(CC[C@@H]1C)C[C@@H]1C[C@@H](CC(N3CCOCC3)/C(C)=C\[C@@H](C)/C=C/C=C3\CO[C@@H]4[C@H](O)C(C)=C[C@@H](C(=O)O1)[C@]34O)O2` (some centres not stated), for which the ED90 in [4] was over 2.5 mg/kg; in assay [6], 6.25 p.p.m. Further, the Ki in [1] was over 100 nM.

Regarding `CC[C@H](C)[C@H]1O[C@]2(C=C[C@@H]1C)C[C@@H]1C[C@@H](C/C=C(\C)[C@@H](O[C@H]3C[C@H](OC)[C@@H](O[C@H]4C[C@H](OC)[C@@H](O)[C@H](C)O4)[C@H](C)O3)[C@@H](C)/C=C/C=C3\CO[C@@H]4[C@H](O)C(C)=C[C@@H](C(=O)O1)[C@]34O)O2` [ABAMECTIN COMPONENT B1A], the ED90 is 0.03 mg/kg in assay [4], 8 p.p.m in [5] and 0.05 p.p.m in [6]. The molecule also returned a Ki in [8] of 0.1 nM.

On to `CC[C@H](C)[C@H]1O[C@]2(CC[C@@H]1C)C[C@@H]1C[C@@H](C/C=C(\C)[C@H](OCOCCOC)[C@@H](C)/C=C/C=C3\CO[C@@H]4[C@H](O)C(C)=C[C@@H](C(=O)O1)[C@]34O)O2`, for which, in assay [1], affinity was put at a Ki of 2.9 nM. Also, the ED90 in [7] was over 0.25 p.p.m; in [2], under 0.1 mg/kg; in assay [3], 0.01 p.p.m.

The molecule `CC[C@H](C)[C@H]1O[C@]2(CC[C@@H]1C)C[C@@H]1C[C@@H](CC(O)/C(C)=C\[C@@H](C)/C=C/C=C3\CO[C@@H]4[C@H](O)C(C)=C[C@@H](C(=O)O1)[C@]34O)O2` (some centres not stated) displayed an ED90 in assay [6] of over 6.25 p.p.m. This molecule also had an inhibition constant Ki in [8] of over 100 nM.

Regarding `CC[C@H](C)[C@H]1O[C@]2(CC[C@@H]1C)C[C@@H]1C[C@@H](C/C=C(\C)[C@@H](O)[C@@H](C)/C=C/C=C3\CO[C@@H]4[C@H](O)C(C)=C[C@@H](C(=O)O1)[C@]34O)O2` [IVM AGLYCONE], the inhibition constant (Ki) in assay [1] came out at 6.4 nM. Besides, the ED90 is listed as over 6.25 p.p.m in [5] and 0.5 p.p.m in assay [6].

For `CC[C@H](C)[C@H]1O[C@]2(CC[C@@H]1C)C[C@@H]1C[C@@H](CC(N(C)C(C)=O)/C(C)=C\[C@@H](C)/C=C/C=C3\CO[C@@H]4[C@H](O)C(C)=C[C@@H](C(=O)O1)[C@]34O)O2` (some centres not stated), the ED90 was over 2.5 mg/kg in assay [4] and over 6.25 p.p.m in [6]. This molecule had a Ki in assay [8] of over 100 nM.

Molecule `CC[C@H](C)[C@H]1O[C@]2(CC[C@@H]1C)C[C@@H]1C[C@@H](C/C=C(\C)[C@H](Cl)[C@@H](C)/C=C/C=C3\CO[C@@H]4[C@H](O)C(C)=C[C@@H](C(=O)O1)[C@]34O)O2` came in with a Ki in assay [1] of 1 nM. The ED90 amounted to 0.5 p.p.m in assay [7], 0.1 mg/kg in assay [2] and 0.25 p.p.m in [3].

Take `CC[C@H](C)[C@H]1O[C@]2(CC[C@@H]1C)C[C@@H]1C[C@@H](C/C=C(\C)[C@@H](Cl)[C@@H](C)/C=C/C=C3\CO[C@@H]4[C@H](O)C(C)=C[C@@H](C(=O)O1)[C@]34O)O2`: the results for the ED90 in assay [7], in assay [2] and in assay [3] were under 1 p.p.m, under 0.1 mg/kg and over 0.1 p.p.m, respectively.
